Laboratory results as given in ChEMBL document CHEMBL3992522, “Antileishmanial Activity of Pyrazolopyridine Derivatives and Their Potential as an Adjunct Therapy with Miltefosine” (J Med Chem, 2017).
The source made the active and inactive calls. No cut-off for these calls is given here.

Key:
[1] = test system: Mus musculus; assay: Increase in TNFalpha level in Balb/c mouse splenocytes infected with Leishmania donovani amastigote forms at 25 mg/kg, ip co-treated with 5 mg/kg, po miltefosine administered for 5 consecutive days measured on day 7 post last treatment by sandwich ELISA relative to control; assay type: functional
In short: (§1)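 BALB/c mice infected with L. donovani (15 days); treatment for 5 consecutive days, test compound i.p. in 8% DMSO/water, miltefosine oral in TDW; sacrificed day 4 and day 7 post-treatment, n = 5 per group. Splenocytes (2×10^6) cultured 72 h in phenol red-free RPMI 1640 with 5 μg/mL SLA; supernatant cytokines by sandwich ELISA.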

[2] = Half life in Swiss mouse at 50 mg/kg, po by LC-MS/MS analysis; assay type: ADME, organism-based; details: in vivo
[3] = test system: Leishmania donovani; assay: Antileishmanial activity against Leishmania donovani amastigote forms infected in Balb/c mouse assessed as inhibition of parasitic burden in spleen at 50 mg/kg, ip administered for 5 consecutive days measured on day 7 post last treatment by Giemsa staining based assay relative to control; assay type: functional; details: 168 h
[4] = test system: Mus musculus; assay: Increase in iNOS mRNA expression level in Balb/c mouse splenocytes infected with Leishmania donovani amastigote forms at 25 mg/kg, ip for 5 consecutive days measured on day 4 post last treatment by RT-PCR assay relative to control; assay type: functional
In short: (§2)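 Infected BALB/c mice dosed for 5 consecutive days (test compound i.p. in 8% DMSO, miltefosine oral), n = 5 per group; splenocytes taken day 4 and day 7 post-treatment. Total RNA extracted and iNOS mRNA quantified by real-time PCR, normalized to mouse β-actin, expressed as fold change over uninfected controls.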

[5] = Cytotoxicity against African green monkey Vero cells assessed as cell viability up to 200 uM after 72 hrs by MTT assay relative to control; assay type: cell-based; details: chlorocebus sabaeus, read-out: Activity
[6] = test system: Leishmania donovani; assay: Antileishmanial activity against Leishmania donovani MHOM/IN/80/DD8 amastigote forms harboring luciferase gene infected in mouse J774 cells at 50 uM up to 72 hrs by Giemsa staining based assay relative to control; assay type: functional; details: MHOM/IN/80/DD8, J774, 72 h
In short: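 J774 macrophages in chamber slides infected with Dd8 promastigotes (1:10 cell:parasite in methods; 1:8 in legend) for 24 h, then treated 48 and 72 h. Cells methanol-fixed, stained with 20% Giemsa. Amastigotes per 100 macrophages counted against untreated infected controls.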

[7] = test system: Leishmania donovani; assay: Antileishmanial activity against Leishmania donovani amastigote forms infected in Balb/c mouse assessed as inhibition of parasitic burden in liver at 200 mg/kg, ip administered for 5 consecutive days measured on day 7 post last treatment by Giemsa staining based assay relative to control; assay type: functional; details: Leishmania donovani, ip, 168 h
[8] = test system: Leishmania donovani; assay: Antileishmanial activity against Leishmania donovani MHOM/IN/80/DD8 amastigote forms harboring luciferase gene infected in mouse J774 cells after 72 hrs by Steady-Glo reagent based luminescence assay; assay type: functional, cell-based; details: MHOM/IN/80/DD8, J774, 72 h
[9] = test system: Leishmania donovani; assay: Antileishmanial activity against Leishmania donovani amastigote forms infected in Balb/c mouse assessed as reduction in liver weight at 12.5 to 200 mg/kg, ip administered for 5 consecutive days co-treated with 5 to 25 mg/kg, po miltefosine; assay type: functional, organism-based
[10] = test system: Leishmania donovani; assay: Induction of mitochondrial membrane potential loss in Leishmania donovani MHOM/IN/80/DD8 promastigote forms at 50 uM after 24 hrs by JC-1 staining based flow cytometry (reference value: 5.02%); assay type: functional
[11] = test system: Leishmania donovani; assay: Antileishmanial activity against Leishmania donovani amastigote forms infected in Balb/c mouse assessed as inhibition of parasitic burden in liver at 50 mg/kg, ip administered for 5 consecutive days measured up to 7 weeks post treatment by Giemsa staining based assay; assay type: functional, organism-based
[12] = test system: Leishmania donovani; assay: Antileishmanial activity against Leishmania donovani amastigote forms infected in Balb/c mouse assessed as inhibition of parasitic burden in liver at 25 mg/kg, ip co-treated with 5 mg/kg, po miltefosine administered for 5 consecutive days measured on day 4 and 7 post last treatment by Giemsa staining based assay relative to control; assay type: functional
In short: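 Combination study with seven groups of 5 infected BALB/c mice, including vehicle (8% DMSO i.p.), infected untreated and miltefosine-alone groups. Treatment daily for 5 days, test compound i.p. and miltefosine orally. Mice killed on days 4 and 7 post-treatment; liver and spleen parasite load counted on Giemsa-stained stamp smears and expressed as LDU relative to infected untreated mice. Mean ± SD, n = 5, three independent experiments.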

[13] = test system: Mus musculus; assay: Increase in iNOS mRNA expression level in Balb/c mouse splenocytes infected with Leishmania donovani amastigote forms at 25 mg/kg, ip cotreated with 5 mg/kg, po miltefosine for 5 consecutive days measured on day 4 post last treatment by RT-PCR assay relative to control; assay type: functional; in short: as §2
[14] = test system: Mus musculus; assay: Increase in IL-12 level in Balb/c mouse splenocytes infected with Leishmania donovani amastigote forms at 25 mg/kg, ip co-treated with 5 mg/kg, po miltefosine administered for 5 consecutive days measured on day 4 post last treatment by sandwich ELISA relative to control; assay type: functional
In short: (§3)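 Splenocytes (2×10^6) from treated infected BALB/c mice taken on day 4 or 7 post-treatment. Cultured in phenol-red-free RPMI 1640 with 5 μg/mL soluble L. donovani antigen for 72 h at 37 °C, 5% CO2. Supernatant cytokines measured by sandwich ELISA against a standard curve. Mean ± SD, n = 5 mice per group, three independent experiments.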

[15] = test system: Leishmania donovani; assay: Antileishmanial activity against Leishmania donovani amastigote forms infected in Balb/c mouse assessed as reduction in liver weight at 12.5 to 200 mg/kg, ip administered for 5 consecutive days; assay type: functional, organism-based
[16] = test system: Leishmania donovani; assay: Antileishmanial activity against Leishmania donovani amastigote forms infected in Balb/c mouse assessed as inhibition of parasitic burden in spleen at 100 mg/kg, ip administered for 5 consecutive days measured on day 7 post last treatment by Giemsa staining based assay relative to control; assay type: functional; details: 168 h
[17] = test system: Mus musculus; assay: Increase in iNOS-mediated NO generation in Balb/c mouse splenocytes infected with Leishmania donovani amastigote forms at 25 mg/kg, ip cotreated with 5 mg/kg, po miltefosine for 5 consecutive days measured on day 4 post last treatment followed by soluble Leishmania donovani promastigote antigen-stimulation for 72 hrs by Griess assay relative to control; assay type: functional
In short: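 Splenocytes from treated infected BALB/c mice (5-day regimen, i.p. test compound, oral miltefosine; n = 5) isolated day 4 and day 7 post-treatment. Cultured in phenol red-free RPMI 1640 with 5 μg/mL SLA for 72 h at 37 °C, 5% CO2. Supernatant nitrite measured by Griess assay at 540 nm against a sodium nitrite standard curve.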

[18] = test system: Mus musculus; assay: Increase in IFN-gamma level in Balb/c mouse splenocytes infected with Leishmania donovani amastigote forms at 25 mg/kg, ip co-treated with 5 mg/kg, po miltefosine administered for 5 consecutive days measured on day 4 post last treatment by sandwich ELISA relative to control; assay type: functional; in short: as §3
[19] = test system: Leishmania donovani; assay: Induction of apoptosis in Leishmania donovani MHOM/IN/80/DD8 promastigote forms assessed as DNA fragmentation at 50 uM after 48 hrs by propidium iodide staining based TUNEL assay; assay type: functional
In short: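 DNA fragmentation detected by TUNEL under fluorescence and phase-contrast microscopy, with counts of TUNEL-positive cells; three independent experiments.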

[20] = test system: Mus musculus; assay: Increase in TNFalpha level in Balb/c mouse splenocytes infected with Leishmania donovani amastigote forms at 25 mg/kg, ip co-treated with 5 mg/kg, po miltefosine administered for 5 consecutive days measured on day 4 post last treatment by sandwich ELISA relative to control; assay type: functional; in short: as §1
[21] = test system: Liver; assay: Intrinsic clearance in mouse liver S9 fractions assessed per mg protein at 1 mM in presence of NADPH by HPLC method; assay type: ADME; details: s9, 1000 µM

SMILES: COc1ccc(C2C3=C(CCC3=O)Nc3c2c(-c2c[nH]c4ccccc24)nn3-c2ccc(Cl)c(Cl)c2)cc1OC (stereo unspecified)
- fold change (FC) [1]: 7.3
- half-life [2]: 289 min
- inhibition in vivo at 50 mg/kg [3]: > 91%
- fold change (FC) [4]: 4.9
- viability at 72 h [5]: > 95%
- inhibition at 50 µM [6]: > 93%
- inhibition in vivo at 200 mg/kg [7]: 93%
- IC50 [8]: 4.05 µM
- Activity [9]: Active
- Activity [10]: 52.6%
- inhibition [11]: Active
- inhibition (INH) [12]: >92%
- fold change (FC) [13]: 11.8
- fold change (FC) [14]: 12.7
- Activity [15]: Active
- inhibition in vivo at 100 mg/kg [16]: 90%
- fold change (FC) [17]: 5.6
- fold change (FC) [18]: 9.1
- Activity [19]: Active
- fold change (FC) [20]: 7.4
- CLH [21]: 27.47 µL/min
